Assay outcomes as filed in PubChem.
Hep lipid drop: inhibitors of hepatocyte lipid droplet formation, primary screen, imaging, high-throughput imaging, BODIPY stain. 0.4% of 240,000 active. inhibition, % at 6.5 µM. AML12 mouse hepatocytes, oleate lipid droplets;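 active = lipid droplet intensity inhibited by at least 50%, with more than 500 cells counted; inconclusive = wells with under 300 cells, treated as cytotoxic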
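Material – AML12 mouse liver cells · Also added – oleate loading, 100 µM · Compound dosing – 6.5 µM single-point dosing · Times – overnight treatment with compound plus oleate · Measured by – fluorescence imaging, 20x objective, two fields per well · Read-out – percent inhibition of filter-corrected integrated lipid droplet intensity per well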
H9c2 TAG inh: inhibitors of triacylglycerol accumulation, primary screen, cell-based, uHTS, fluorescence, H9c2; AID 651582, 2012; inhibition, % at 12.5 µM; H9c2 cells, Nile Red lipid (TAG) fluorescence; cells loaded with 200 µM oleic acid; 0.66% of 230,000 active;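 active = pattern-corrected inhibition of lipid staining of at least 50% with the nuclear-stain viability signal not falling by more than 50%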;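 note: 0% = DMSO wells and 100% = triacsin C control wells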
iPSC survival up: enhancers of single-cell hiPSC survival, primary screen, ATPlite luminescence; 100% = ROCK inhibitor wells, 0% = DMSO; survival enhancement, % at 20 µM; 0.044% of 360,000 active; AID 602274, 2012; in the data active = survival enhancement above about 18%;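 note: cells exposed to compounds for 16 hours before the ATP read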
Gli-Sufu antag: Gli-Sufu pathway antagonists, primary screen, luciferase luminescence, Sufu-KO-LIGHT cells, uHTS; Sufu-KO-LIGHT fibroblasts, Gli luciferase reporter luminescence; AID 588413, 2011; inhibition, % at 5 µM; 0.74% of 340,000 active;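 active = inhibition above about 55%, limit read from the data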;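 note: 0% = DMSO-treated cells and 100% = wells with medium but no cells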
Jurkat NFkB inh: inhibitors of induced NF-kB luciferase reporter, primary screen, TCR NF-kB activation inhibitor project, cell-based, luminescence, uHTS | 0.53% of 330,000 active | Jurkat, PMA/ionomycin-induced NF-kB luciferase reporter | AID 435003, 2010 | inhibition, % at 4 µM; in the data active = inhibition above about 50%
697 NFkB inh: inhibitors of PMA/ionomycin-induced NF-kB reporter, 697 cells, primary screen, B-cell NF-kB inhibitor project, cell-based, luminescence, uHTS. AID 435022, 2010. 0.33% of 330,000 active. 697 B-cell NF-kB luciferase reporter, 16 h. inhibition, % at 4 µM; in the data active = inhibition above about 35%
697 NFkB conf: PMA/ionomycin-induced NF-kB reporter inhibitors, 697 retest, confirmation, B-cell NF-kB inhibitor project, cell-based, luminescence, single concentration | shares compounds with 697 NFkB inh | 697 B-cell NF-kB luciferase, 16 h | inhibition, % at 4 µM | 35% of 2,000 active | AID 449746, 2010; in the data active = inhibition mostly above about 28%, no sharp cut-off; inactive = mostly below about 22%
Starred values were filed as active, the others as inactive. Hits are enriched below; roughly 1.8% of the tested compounds scored in any of these assays.

Screening Cc1ccc(S(=O)(=O)N2CCN(c3ncccn3)CC2)cc1C returned H9c2 TAG inh -7.8, iPSC survival up -0.7 and Gli-Sufu antag -13.8.
`Cc1ccc(CNC(=O)c2cc(=O)c3ccc(C)cc3o2)cc1` gave Hep lipid drop -10.6, iPSC survival up 0.2, Gli-Sufu antag 6.5, Jurkat NFkB inh -57.7 and 697 NFkB inh -32.8.
For COC(=O)C(=CC(=CN(C)C)C=C(C(=O)OC)C(=O)OC)C(=O)OC the results were Hep lipid drop 1.1, H9c2 TAG inh 7.3, iPSC survival up -0.7, Gli-Sufu antag 2.0, Jurkat NFkB inh 3.9 and 697 NFkB inh 2.3.
Screening CCc1ccc(/C=C2/SC(=S)N(CCC(=O)Nc3ccc(C(=O)O)cc3)C2=O)cc1 returned Hep lipid drop 0.9, H9c2 TAG inh -1.2, iPSC survival up -0.2, Jurkat NFkB inh 12.9, 697 NFkB inh 76.9* and 697 NFkB conf 71.9*.
`CCC(=O)N/C(N)=N/c1nc2ccccc2o1` gave Hep lipid drop 4.8, H9c2 TAG inh 6.6, iPSC survival up -0.9, Gli-Sufu antag -63.4, Jurkat NFkB inh -90.5 and 697 NFkB inh -96.4.
`Cc1ccccc1-c1cc(C(=O)Nc2sc(C(=O)OC(C)C)c(C)c2C#N)c2ccccc2n1` gave Hep lipid drop 10.8, iPSC survival up -2.5, Gli-Sufu antag 24.6, Jurkat NFkB inh 15.6, 697 NFkB inh 37.4* and 697 NFkB conf 43.5*.
c1ccc(Nc2ccccn2)cc1 was read as Hep lipid drop -7.8, H9c2 TAG inh -17.7, iPSC survival up -3.6, Gli-Sufu antag -8.1, Jurkat NFkB inh -3.5 and 697 NFkB inh 0.0.
For CCCCOc1ccc(NC(=O)C(=O)NCCCn2ccnc2)cc1 the results were Hep lipid drop 0.9, H9c2 TAG inh 5.6, iPSC survival up -2.3, Gli-Sufu antag 23.2, Jurkat NFkB inh 10.4, 697 NFkB inh 54.1* and 697 NFkB conf 57.5*.
`O=C(Nc1ccccc1)c1ccc(CN2CCc3ccccc3C2)cc1` gave Hep lipid drop 10.7, H9c2 TAG inh -2.5, iPSC survival up -0.7, Gli-Sufu antag -3.4, Jurkat NFkB inh 12.7 and 697 NFkB inh -5.9.
CCN(CC)C(=O)COc1ccc(/C=N/NC(=O)c2cc(-c3ccccc3OC)nc3ccccc23)cc1OC was read as H9c2 TAG inh -21.0, iPSC survival up -0.2, Gli-Sufu antag -5.7, Jurkat NFkB inh -5.7 and 697 NFkB inh 5.7.
`COc1cc(NS(=O)(=O)c2cc3[nH]c(=O)c(=O)[nH]c3cc2C)cc(OC)c1OC` gave Hep lipid drop -5.0, H9c2 TAG inh 2.5, iPSC survival up -1.1, Gli-Sufu antag -5.3, Jurkat NFkB inh 3.8 and 697 NFkB inh 2.5.
`O=C(Nc1ccc(N2CCCC2)cc1)c1cccc(Cl)c1` gave Hep lipid drop 4.0, iPSC survival up -0.2, Gli-Sufu antag -24.4, Jurkat NFkB inh -118.8, 697 NFkB inh -266.5 and 697 NFkB conf -26.6.
For CCOC(=O)C1CCCCN1C(=O)CCc1c(C)nc2cc(-c3ccccc3)nn2c1C (stereo not drawn) the results were H9c2 TAG inh -16.0, iPSC survival up -3.6, Gli-Sufu antag 24.7, Jurkat NFkB inh 19.9, 697 NFkB inh 35.1* and 697 NFkB conf 27.1.
`COc1ccc(C(=O)N/N=C/c2ccccn2)cc1OC` gave Hep lipid drop -1.8, H9c2 TAG inh -4.5, iPSC survival up 0.1, Gli-Sufu antag -17.6, Jurkat NFkB inh -6.2 and 697 NFkB inh 6.3.
For Cc1nc2cc(-c3cccc(F)c3)nn2c(C)c1CCC(=O)N1CCN(c2ccccn2)CC1 the results were Hep lipid drop 23.0, H9c2 TAG inh 1.8, iPSC survival up 0.2, Gli-Sufu antag 5.6, Jurkat NFkB inh 16.1, 697 NFkB inh 47.6* and 697 NFkB conf 28.0.
